What was measured:
[1] = test system: MT4; assay: Concentration required to reduce the viability of mock infected cells by 50%; type: functional; conditions: Homo sapiens
In short: (§1)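 MT-4 cells were infected with HIV-1 (III_B) or HIV-2 (ROD) at MOI 0.01 (100 CCID₅₀), or mock-infected, run in parallel. Cells were exposed to various compound concentrations and grown 5 days, then viable cells were counted by MTT colorimetry. EC₅₀ protects 50% of infected cells from cytopathicity; CC₅₀ cuts mock-infected viability by 50%. Values are averages of several experiments.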

[2] = test system: Human immunodeficiency virus 1; assay: Effective concentration against HIV-1(IIIB) replication in MT-4 cells; type: functional, organism-based; conditions: Human immunodeficiency virus 1, MT4; in short: as §1
[3] = test system: Human immunodeficiency virus 2; assay: Effective concentration against HIV-2(ROD) replication in MT-4 cells; type: functional, organism-based; conditions: Human immunodeficiency virus 2, MT4; in short: as §1
[4] = pKa was reported; type: physicochemical
In short: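 Potentiometric titration: a 0.1 mM aqueous solution with 4 equiv HClO₄ at 25 °C, I = 0.1 M (NaClO₄), was titrated with 0.1 M NaOH. The electrode was calibrated with pH 4.00 and 7.00 buffers. UV spectra (400–200 nm, 1 cm path) were also taken at 0.17 mM across pH 1–7, with pH set by HClO₄ in 0.1 M NaClO₄.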

Nc1cc(CN2CCCNCCNCCCNCC2)cc(CN2CCCNCCNCCCNCC2)c1
CC50 [1]: > 194 µM | EC50 [2]: 0.0468 µM | EC50 [3]: 0.039 µM

c1cc(CN2CCCNCCNCCCNCC2)cc(CN2CCCNCCNCCCNCC2)c1
CC50 [1]: > 421 µM

c1nc(CN2CCCNCCNCCCNCC2)cnc1CN1CCCNCCNCCCNCC1
CC50 [1]: > 203 µM | EC50 [2]: 139 µM | EC50 [3]: 106 µM

c1ccc(-c2cc(CN3CCCNCCNCCCNCC3)cc(CN3CCCNCCNCCCNCC3)c2)cc1
CC50 [1]: > 198 µM

c1ccc(C2CCNCCNCCCNCCN2)nc1 (centres undefined)
pKa [4]: < 3

c1ncc(CN2CCCNCCNCCCNCC2)cc1CN1CCCNCCNCCCNCC1
CC50 [1]: > 395 µM | EC50 [2]: 0.0316 µM | EC50 [3]: 0.071 µM

c1ccc(-c2cc(CN3CCCNCCNCCCNCC3)cc(CN3CCCNCCNCCCNCC3)n2)cc1
CC50 [1]: > 203 µM | EC50 [2]: 0.0398 µM | EC50 [3]: 0.02 µM

c1ccc2c(CN3CCCNCCNCCCNCC3)cc(CN3CCCNCCNCCCNCC3)nc2c1
CC50 [1]: > 419 µM | EC50 [2]: 3.77 µM | EC50 [3]: 4.27 µM

COC(=O)c1cc(CN2CCCNCCNCCCNCC2)ccc1CN1CCCNCCNCCCNCC1
CC50 [1]: > 198 µM | EC50 [2]: 0.682 µM | EC50 [3]: 0.59 µM

c1ncc(CN2CCCNCCNCCCNCC2)nc1CN1CCCNCCNCCCNCC1
CC50 [1]: > 203 µM | EC50 [2]: 0.0261 µM | EC50 [3]: 0.0174 µM

c1cc(CN2CCCNCCNCCCNCC2)cc(CN2CCCNCCNCCCNCC2)n1
CC50 [1]: 17 µM | EC50 [2]: 16.4 µM | EC50 [3]: 16.4 µM

Nc1cc(CN2CCCNCCNCCCNCC2)ccc1CN1CCCNCCNCCCNCC1
CC50 [1]: > 179 µM | EC50 [2]: 0.187 µM | EC50 [3]: 0.0934 µM

c1ccc(CCC2CNCCNCCCNCCNC2)nc1
pKa [4]: 5.32

O=C(O)c1cc(CN2CCCNCCNCCCNCC2)cc(CN2CCCNCCNCCCNCC2)c1
CC50 [1]: > 200 µM | EC50 [2]: > 203 µM | EC50 [3]: > 203 µM

O=C(O)c1cc(CN2CCCNCCNCCCNCC2)ccc1CN1CCCNCCNCCCNCC1
CC50 [1]: > 200 µM | EC50 [2]: > 200 µM | EC50 [3]: > 200 µM

c1cc(CN2CCCNCCNCCCNCC2)nc(CN2CCCNCCNCCCNCC2)c1
CC50 [1]: > 409 µM | EC50 [2]: 0.0245 µM | EC50 [3]: 0.0654 µM

c1ccc2c(CN3CCCNCCNCCCNCC3)cc(CN3CCCNCCNCCCNCC3)cc2c1
CC50 [1]: 207 µM | EC50 [2]: 0.157 µM | EC50 [3]: 0.0786 µM

Oc1cccnc1C1CCNCCNCCCNCCN1 (centres undefined)
pKa [4]: 3.6

c1cc(CN2CCCNCCNCCCNCC2)ccc1CN1CCCNCCNCCCNCC1 [PLERIXAFOR]
CC50 [1]: > 421 µM | EC50 [3]: 0.0059 µM

c1cc(CN2CCCNCCNCCCNCC2)ncc1CN1CCCNCCNCCCNCC1
CC50 [1]: 18 µM | EC50 [2]: 0.908 µM | EC50 [3]: 2.19 µM

Reference: ChEMBL document CHEMBL1129236, “Synthesis and structure-activity relationships of phenylenebis(methylene)-linked bis-tetraazamacrocycles that inhibit human immunodeficiency virus replication. 2. Effect of heteroaromatic linkers on the activity of bicyclams” (J Med Chem, 1996)
